Measurements: ChEMBL document CHEMBL2417423, “Synthesis and antifungal activities of miltefosine analogs” (Bioorg Med Chem Lett, 2013)
Converted amounts (≈) assume the structure as drawn. The source made the active and inactive calls. The calls are words filed in the database; no cut-off is given here.

Legend:
Cryptococcus neoformans [1] = experiment: Antifungal activity against Cryptococcus neoformans ATCC 90113 after 72 hrs; assay type: functional; conditions: ATCC 90113, 72 h
Method in brief: (§1)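 MIC is the lowest concentration with no detectable growth. MFC: 5 μL from each clear well moved to agar at 35°C, 48 h for Candida spp. and A. fumigatus, 72 h for C. neoformans; lowest concentration that kills. Values are means of three independent experiments (two for one analog).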

Vero = experiment: Cytotoxicity against african green monkey Vero cells after 48 hrs by neutral red; assay type: cell-based; conditions: Chlorocebus sabaeus
Pichia kudriavzevii [2] = experiment: Antifungal activity against Candida krusei ATCC 6258 after 48 hrs by spectrophotometry; assay type: functional; conditions: ATCC 6258, 48 h; method in brief: as §1
Nakaseomyces glabratus [3] = experiment: Antifungal activity against Candida glabrata ATCC 90030 after 48 hrs; assay type: functional; conditions: ATCC 90030, 48 h; method in brief: as §1
[4] = Cytotoxicity against pig LLC-PK11 cells after 48 hrs by neutral red; assay type: cell-based; conditions: Sus scrofa, LLC-PK11, 48 h
Cryptococcus neoformans [5] = experiment: Antifungal activity against Cryptococcus neoformans ATCC 90113 after 72 hrs by spectrophotometry; assay type: functional; conditions: ATCC 90113, 72 h; method in brief: as §1
HepG2 = experiment: Cytotoxicity against human HepG2 cells after 48 hrs by neutral red; assay type: cell-based; conditions: HepG2, 48 h
Nakaseomyces glabratus [6] = experiment: Antifungal activity against Candida glabrata ATCC 90030 after 48 hrs by spectrophotometry; assay type: functional; conditions: ATCC 90030, 48 h; method in brief: as §1
Candida albicans [7] = experiment: Antifungal activity against Candida albicans ATCC 90028 after 48 hrs; assay type: functional; conditions: ATCC 90028, 48 h; method in brief: as §1
Candida albicans [8] = experiment: Antifungal activity against Candida albicans ATCC 90028 after 48 hrs by spectrophotometry; assay type: functional; conditions: ATCC 90028, 48 h; method in brief: as §1
Pichia kudriavzevii [9] = experiment: Antifungal activity against Candida krusei ATCC 6258 after 48 hrs; assay type: functional; conditions: ATCC 6258, 48 h; method in brief: as §1
Aspergillus fumigatus [10] = experiment: Antifungal activity against Aspergillus fumigatus ATCC 90906 after 48 hrs by spectrophotometry; assay type: functional; conditions: ATCC 90906, 48 h; method in brief: as §1
Pichia kudriavzevii [11] = experiment: Antifungal activity against Candida krusei ATCC 6258 at 20 ug/ml after 48 hrs by spectrophotometry; assay type: functional, organism-based
Pichia kudriavzevii [12] = experiment: Antifungal activity against Candida krusei ATCC 6258 at 20 ug/ml after 48 hrs; assay type: functional, organism-based
Aspergillus fumigatus [13] = experiment: Antifungal activity against Aspergillus fumigatus ATCC 90906 at 20 ug/ml after 48 hrs; assay type: functional, organism-based
Aspergillus fumigatus [14] = experiment: Antifungal activity against Aspergillus fumigatus ATCC 90906 at 20 ug/ml after 48 hrs by spectrophotometry; assay type: functional, organism-based
Cryptococcus neoformans [15] = experiment: Antifungal activity against Cryptococcus neoformans ATCC 90113 at 20 ug/ml after 72 hrs; assay type: functional, organism-based
Candida albicans [16] = experiment: Antifungal activity against Candida albicans ATCC 90028 at 20 ug/ml after 48 hrs; assay type: functional, organism-based
Cryptococcus neoformans [17] = experiment: Antifungal activity against Cryptococcus neoformans ATCC 90113 at 20 ug/ml after 72 hrs by spectrophotometry; assay type: functional, organism-based
Candida albicans [18] = experiment: Antifungal activity against Candida albicans ATCC 90028 at 20 ug/ml after 48 hrs by spectrophotometry; assay type: functional, organism-based
Aspergillus fumigatus [19] = experiment: Antifungal activity against Aspergillus fumigatus ATCC 90906 after 48 hrs; assay type: functional; conditions: ATCC 90906, 48 h; method in brief: as §1
Candida albicans [20] = experiment: Antifungal activity against Candida albicans SC5314 infected in CD-1 mouse assessed as host survival at 5 mg/kg, ip administered 4, 24, 48, 72, and 96 hrs post inoculation measured up to 8 days relative to control; assay type: functional, organism-based; design: dose 5 mg/kg
Candida albicans [21] = experiment: Antifungal activity against Candida albicans SC5314 infected in CD-1 mouse assessed as host survival at 25 mg/kg, po administered 4, 24, 48, 72, and 96 hrs post inoculation measured up to 12 days relative to control; assay type: functional, organism-based; design: dose 25 mg/kg
Method in brief: (§2)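 Male CD1 mice, 6-7 weeks old, five per group, infected by tail-vein injection of 1 × 10^6 C. albicans SC5314 cells. Dosed intraperitoneally or orally at 4, 24, 48, 72 and 96 h post inoculation; PBS-treated controls. Survival followed for 12 days and compared by Log-rank test.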

Candida albicans [22] = experiment: Antifungal activity against Candida albicans SC5314 infected in CD-1 mouse assessed as host survival at 5 mg/kg, po administered 4, 24, 48, 72, and 96 hrs post inoculation measured up to 12 days relative to control; assay type: functional, organism-based; design: dose 5 mg/kg; method in brief: as §2
Candida albicans [23] = experiment: Antifungal activity against Candida albicans SC5314 infected in CD-1 mouse assessed as host survival at 1 mg/kg, ip administered 4, 24, 48, 72, and 96 hrs post inoculation measured up to […] relative to control; assay type: functional, organism-based; design: dose 1 mg/kg
Leishmania donovani = experiment: Antileishmanial activity against Leishmania donovani in ip dosed mouse model of leishamniasis; assay type: functional

Row | SMILES | MFC (Cryptococcus neoformans [1]) | IC50 (Vero) | MIC (Pichia kudriavzevii [2]) | MFC (Nakaseomyces glabratus [3]) | IC50 [4] | MIC (Cryptococcus neoformans [5]) | IC50 (HepG2) | MIC (Nakaseomyces glabratus [6]) | MFC (Candida albicans [7]) | MIC (Candida albicans [8]) | MFC (Pichia kudriavzevii [9]) | MIC (Aspergillus fumigatus [10]) | Activity (Pichia kudriavzevii [11]) | Activity (Pichia kudriavzevii [12]) | Activity (Cryptococcus neoformans [15]) | Activity (Candida albicans [16]) | Activity (Cryptococcus neoformans [17]) | Activity (Candida albicans [18]) | MFC (Aspergillus fumigatus [19]) | also measured
1 | CCCCCCCCCCCCCCOP(=O)([O-])OCC[N+](C)(C)Cc1ccccc1 | 3.3 µg/mL (≈ 7.24 µM) | > 25 µg/mL | 10 µg/mL (≈ 21.9 µM) | 8.3 µg/mL (≈ 18.2 µM) | 10.8 µg/mL (≈ 23.7 µM) | 3.3 µg/mL (≈ 7.24 µM) | > 25 µg/mL | 8.3 µg/mL (≈ 18.2 µM) | 8.3 µg/mL (≈ 18.2 µM) | 6.7 µg/mL (≈ 14.7 µM) | 10 µg/mL (≈ 21.9 µM) | 10 µg/mL (≈ 21.9 µM) |  |  |  |  |  |  |  | 
2 | C=CC[N+](C)(C)CCOP(=O)([O-])OCCCCCCCCCCCCCCCC |  | > 25 µg/mL |  | 16.6 µg/mL (≈ 38.3 µM) | 4.1 µg/mL (≈ 9.46 µM) |  | 13.2 µg/mL (≈ 30.4 µM) | 16.6 µg/mL (≈ 38.3 µM) |  |  |  |  | inactive | inactive | inactive | inactive | inactive | inactive |  | Activity (Aspergillus fumigatus [13]): inactive; Activity (Aspergillus fumigatus [14]): inactive
3 | CCCCCCCCCCCCCCCCOP(=O)([O-])OCC[N+](C)(C)Cc1ccccc1 | 3.3 µg/mL (≈ 6.82 µM) | > 25 µg/mL | 5 µg/mL (≈ 10.3 µM) | 3.3 µg/mL (≈ 6.82 µM) | 4.8 µg/mL (≈ 9.92 µM) | 3.3 µg/mL (≈ 6.82 µM) | > 25 µg/mL | 3.3 µg/mL (≈ 6.82 µM) | 2.5 µg/mL (≈ 5.17 µM) | 2.5 µg/mL (≈ 5.17 µM) | 15 µg/mL (≈ 31 µM) | 2.5 µg/mL (≈ 5.17 µM) |  |  |  |  |  |  | 2.5 µg/mL (≈ 5.17 µM) | Activity (Candida albicans [20]): inactive; Activity (Candida albicans [21]): inactive; Activity (Candida albicans [22]): inactive; Activity (Candida albicans [23]): inactive
4 | CCCCCCCCCCCCCCCCOP(=O)([O-])OCC[N+](C)(C)C/C=C/c1ccccc1 |  | > 25 µg/mL | 3.3 µg/mL (≈ 6.47 µM) | 3.3 µg/mL (≈ 6.47 µM) | 2.1 µg/mL (≈ 4.12 µM) |  | 19.6 µg/mL (≈ 38.5 µM) | 2.5 µg/mL (≈ 4.9 µM) |  |  | 3.3 µg/mL (≈ 6.47 µM) | 2.5 µg/mL (≈ 4.9 µM) |  |  | inactive | inactive | inactive | inactive | 5 µg/mL (≈ 9.81 µM) | 
5 | C[C@@H]1[C@H](O)[C@@H](C)/C=C/C=C/C=C/C=C/C=C/C=C/C=C/[C@H](O[C@@H]2O[C@H](C)[C@@H](O)[C@H](N)[C@@H]2O)C[C@@H]2O[C@](O)(C[C@@H](O)C[C@@H](O)[C@H](O)CC[C@@H](O)C[C@@H](O)CC(=O)O[C@H]1C)C[C@H](O)[C@H]2C(=O)O [AMPHOTERICIN B] |  |  | 1.7 µg/mL (≈ 1.84 µM) | 1.5 µg/mL (≈ 1.62 µM) |  |  |  | 1.3 µg/mL (≈ 1.41 µM) | 1 µg/mL (≈ 1.08 µM) | 0.9 µg/mL (≈ 0.974 µM) | 1.7 µg/mL (≈ 1.84 µM) | 2.5 µg/mL (≈ 2.71 µM) |  |  |  |  |  |  | 5 µg/mL (≈ 5.41 µM) | 
6 | CCCCCCCCCCCCCCCCOP(=O)([O-])OCC[N+](C)(C)Cc1ccc(Cl)cc1 |  | > 25 µg/mL |  | 11.2 µg/mL (≈ 21.6 µM) | 3.2 µg/mL (≈ 6.18 µM) |  | 21 µg/mL (≈ 40.5 µM) | 11.2 µg/mL (≈ 21.6 µM) |  |  |  | 12.5 µg/mL (≈ 24.1 µM) | inactive | inactive | inactive | inactive | inactive | inactive | 12.5 µg/mL (≈ 24.1 µM) | 
7 | CCCCCCCCCCCCCCCCOP(=O)([O-])OCC[N+](C)(C)C [MILTEFOSINE] | 2.1 µg/mL (≈ 5.15 µM) | > 25 µg/mL | 2.5 µg/mL (≈ 6.13 µM) | 4.2 µg/mL (≈ 10.3 µM) | 2.7 µg/mL (≈ 6.62 µM) | 2.1 µg/mL (≈ 5.15 µM) | > 25 µg/mL | 3.3 µg/mL (≈ 8.1 µM) | 2.5 µg/mL (≈ 6.13 µM) | 2.5 µg/mL (≈ 6.13 µM) | 3.3 µg/mL (≈ 8.1 µM) | 2.9 µg/mL (≈ 7.12 µM) |  |  |  |  |  |  | 9.2 µg/mL (≈ 22.6 µM) | Activity (Candida albicans [20]): inactive; ED50 (Leishmania donovani): 7.72 mg/kg
8 | CCCCCCCCCCCCCCCCCCOP(=O)([O-])OCC[N+](C)(C)Cc1ccccc1 |  | > 25 µg/mL |  | 4.2 µg/mL (≈ 8.21 µM) | 4.7 µg/mL (≈ 9.18 µM) |  | 13 µg/mL (≈ 25.4 µM) | 4.2 µg/mL (≈ 8.21 µM) |  |  |  |  | inactive | inactive | inactive | inactive | inactive | inactive |  | Activity (Aspergillus fumigatus [13]): inactive; Activity (Aspergillus fumigatus [14]): inactive
9 | CCCCCCCCCCCCCCCCOP(=O)([O-])OCC[N+](C)(C)Cc1ccc(OC)cc1 | 4.2 µg/mL (≈ 8.18 µM) | > 25 µg/mL | 2 µg/mL (≈ 3.89 µM) | 3.3 µg/mL (≈ 6.42 µM) | 1.9 µg/mL (≈ 3.7 µM) | 4.2 µg/mL (≈ 8.18 µM) | 12.9 µg/mL (≈ 25.1 µM) | 2.5 µg/mL (≈ 4.87 µM) | 4.2 µg/mL (≈ 8.18 µM) | 4.2 µg/mL (≈ 8.18 µM) | 3.3 µg/mL (≈ 6.42 µM) | 2.5 µg/mL (≈ 4.87 µM) |  |  |  |  |  |  | 7.5 µg/mL (≈ 14.6 µM) | 
10 | CCCCCCCCCCCCCCCCOP(=O)([O-])OCC[N+](C)(C)Cc1ccc(Br)cc1 |  | > 25 µg/mL |  | 10.8 µg/mL (≈ 19.2 µM) | 5.5 µg/mL (≈ 9.78 µM) |  | 21.3 µg/mL (≈ 37.9 µM) | 10.8 µg/mL (≈ 19.2 µM) |  |  |  | 20 µg/mL (≈ 35.6 µM) | inactive | inactive | inactive | inactive | inactive | inactive | 20 µg/mL (≈ 35.6 µM) | 
11 | COc1cccc2c1C(=O)c1c(O)c3c(c(O)c1C2=O)C[C@@](O)(C(=O)CO)C[C@@H]3O[C@H]1C[C@H](N)[C@H](O)[C@H](C)O1 [DOXORUBICIN] |  | > 5 µg/mL |  |  | 0.7 µg/mL (≈ 1.29 µM) |  | 0.9 µg/mL (≈ 1.66 µM) |  |  |  |  |  |  |  |  |  |  |  |  | 
12 | CCCCCCCCCCCCCCCCOP(=O)([O-])OCC[N+](C)(C)Cc1ccc([N+](=O)[O-])cc1 | 2.5 µg/mL (≈ 4.73 µM) | > 25 µg/mL | 2.5 µg/mL (≈ 4.73 µM) | 2.5 µg/mL (≈ 4.73 µM) | 1.6 µg/mL (≈ 3.03 µM) | 2.5 µg/mL (≈ 4.73 µM) | 11.5 µg/mL (≈ 21.8 µM) | 2.5 µg/mL (≈ 4.73 µM) | 2.5 µg/mL (≈ 4.73 µM) | 2.5 µg/mL (≈ 4.73 µM) | 3.3 µg/mL (≈ 6.24 µM) | 2.5 µg/mL (≈ 4.73 µM) |  |  |  |  |  |  | 7.5 µg/mL (≈ 14.2 µM) | 
